# Assay results of several laboratories.
# Each line is one published result; the experiments were not run side by side.
# Target: Protein kinase C theta type (PRKCQ, Homo sapiens, UniProt Q04759)
Structure (SMILES),test,setting,measurement,result
Cc1ccc(C(=O)NCc2ccsc2)cc1C#Cc1cn(C(C)C)c2ncnc(N)c12,"enzyme activity, inhibitor",1 µM,activity vs control,105%
COc1cc2ncnc(Nc3ccc(Oc4ccccc4)c(C)c3C)c2cc1OC,"enzyme activity, inhibitor",1 µM,inhibition,8%
F[C@@H]1CCN(c2nccc(-c3cnn4ncccc34)n2)C1,binding,1 µM,remaining binding,100%
CCCS(=O)(=O)Nc1ccc(F)c(C(=O)c2c[nH]c3ncc(-c4ccc(Cl)cc4)cc23)c1F,"enzyme activity, inhibitor",1 µM,inhibition,< 10%
O=C(Nc1cnn(-c2csc(C(=O)NC3COC3)c2)c1)Nc1c(F)cccc1Cl,"enzyme activity, inhibitor",5 µM,remaining activity,94.7%
O=C(NCc1ncc(C(F)(F)F)cc1Cl)c1ccc2c(c1)C1(CCS(=O)(=O)CC1)[C@H](C1CC1)N2S(=O)(=O)c1ccc(F)cc1,"cell-free assay, competition with immobilised ligand",1 µM,remaining binding,100%
CNC(=O)c1cc(Oc2ccc(NC(=O)Nc3ccc(Cl)c(C(F)(F)F)c3)cc2)ccn1,"enzyme activity, inhibitor",10 µM,inhibition,-12%
Cc1cnc(NC2CCOCC2)nc1-n1cnc(C(=O)NC(CN)c2cc(F)cc(Cl)c2)c1 (stereo not shown),"enzyme activity, inhibitor, radiometric",1 µM,remaining activity,99%
CN(C)C1CCN(CC#Cc2nn(C3CCCC3)c3nc(NCc4ccccc4)ncc23)C1 (stereo not shown),"enzyme activity, inhibitor, FRET",0.1 µM,inhibition,-1%
CC1=C(C#N)[C@@H](c2ccc3[nH]nc(C)c3c2)C(C#N)=C(c2ccc(Cl)cc2)N1,"cell-free assay, competition with immobilised ligand",1 µM,remaining binding,100%
CC(C)c1ccc(NC(=O)c2cccs2)c(-c2nc3ccccc3[nH]c2=O)c1,"enzyme activity, inhibitor",1 µM,activity vs control,83%
CCCOc1ccc(OC)c(F)c1C(=O)c1ccc(C(=O)N[C@@H]2CNC[C@H]2NC(=O)c2ccc3[nH]ncc3c2)cc1,"enzyme activity, inhibitor",10 µM,remaining activity,22%
Cc1ccc(NC(=O)c2ccc(C)c(C(F)(F)F)c2)cc1C#Cc1nn(C2CCC(O)CC2)c2ncnc(N)c12 (stereo not shown),cell-free assay,10 µM,remaining signal,103%
COc1cc(Cl)c(C(=O)N[C@@H](CN[C@H]2CC[C@@H](N)CC2)Cc2ccc(C#N)cc2)cc1-c1ccc(CN[C@H](C)c2ccc(C)cc2)o1,"enzyme activity, inhibitor",1 µM,remaining activity,106%
CNCc1ccc(-c2cc(-c3nc(-c4ccc(S(=O)(=O)C(C)C)cc4)cnc3N)on2)cc1,"enzyme activity, inhibitor",0.4 µM,inhibition,0%
Cc1ccc(Nc2nccc(N(C)c3ccc4c(C)n(C)nc4c3)n2)cc1S(N)(=O)=O,"enzyme activity, inhibitor",10 µM,inhibition,-3%
CS(=O)(=O)CCNCc1ccc(-c2ccc3ncnc(Nc4ccc(OCc5cccc(F)c5)c(Cl)c4)c3c2)o1,cell-free assay,0.5 µM,remaining signal,72.4%
O=C(O)c1cc(-c2ccc(C3CCNCC3)cc2)c2ccc(-c3ccc(C(F)(F)F)cc3)cc2c1,"cell-free assay, competition with immobilised ligand",1 µM,remaining binding,100%
N#CCCc1ccc2c(c1)-c1[nH]c3ccc([N+](=O)[O-])cc3c1CC(=O)N2,cell-free assay,0.5 µM,remaining signal,111%
CC(C)(C)c1nc2c(s1)c1nc(N)ncc1c1ccc(NS(=O)(=O)c3c(F)cccc3F)c(F)c12,"enzyme activity, inhibitor, radiometric",1 µM,remaining activity,115%
Nc1ncnc2occ(-c3ccc(NC(=O)Nc4cc(C(F)(F)F)ccc4F)cc3)c12,cell-free assay,20 µM,remaining signal,13%
CC(=O)N1CCC(c2ccc(C(=O)NC(=N)N)cc2C(F)(F)F)CC1,"cell-free assay, competition with immobilised ligand",1 µM,remaining binding,91%
Cn1cnc(Br)c1C1=CN(c2ncnc3[nH]cnc23)CCS1,"enzyme activity, inhibitor, radiometric",50 nM,inhibition,64.1%
CS(=O)(=O)c1cc(C2(NC(=O)c3cncc4c3cnn4-c3ccc(F)cc3)CC2)ccn1,"cell-free assay, competition with immobilised ligand",1 µM,remaining binding,99%
CC[C@H](CO)Nc1nc(NCc2ccccc2)c2ncn(C(C)C)c2n1,cell-free assay,0.5 µM,remaining signal,90%
COc1ccc2c(c1)O[C@H](c1ccc(OC)c(OC)c1)C[C@@H]2NC(=O)C1(c2ccc3c(c2)OC(F)(F)O3)CC1,"cell-free assay, competition with immobilised ligand",1 µM,remaining binding,100%
O=C1NC(=O)c2cc(Nc3ccc(F)cc3)c(Nc3ccc(F)cc3)cc21,cell-free assay,0.5 µM,remaining signal,98.7%
CC(=O)Nc1c(C(C)=O)c(=O)n(C)c2nc(-c3ccc(Cl)cc3Cl)c(-c3ccc(Cl)cc3)cc12,"cell-free assay, competition with immobilised ligand",1 µM,remaining binding,100%
Cc1sc(C(=O)NC2COC2)cc1-n1cc(NC(=O)Nc2c(F)cccc2Cl)cn1,"enzyme activity, inhibitor",10 µM,remaining activity,96.9%
CCC(=O)N[C@@H]1CC[C@H](C(=O)N(C)c2ccc(-c3nc4ccccc4o3)cc2)C1,"cell-free assay, competition with immobilised ligand",1 µM,remaining binding,76%
CCOc1cc(-c2nncn2C)ccc1Nc1ncc2cc(C)nc(NCC(C)(C)C)c2n1,"enzyme activity, inhibitor, FRET",1 µM,inhibition,< 15%
